Test results reported in ChEMBL document CHEMBL3797186, “Single Residue Substitutions That Confer Voltage-Gated Sodium Ion Channel Subtype Selectivity in the NaV1.7 Inhibitory Peptide GpTx-1” (J Med Chem, 2016).
Positions of bridges follow the written chain, without caps; N, C: chain ends. Residues, ends and D or L forms follow the SMILES beside them.

Molecular target: Sodium channel protein type 5 subunit alpha (Homo sapiens, UniProt Q14524)
Assay: Inhibition of human Nav1.5 expressed in HEK293 cells assessed as inward peak current by ion-works quattro patch clamp electrophysiology method
Format: cell-based
In short: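 Stable HEK293 line expressing human NaV1.5, recorded by population patch clamp on the IonWorks Quattro.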

Sequence of Sodium channel protein type 5 subunit alpha (Q14524 whole entry): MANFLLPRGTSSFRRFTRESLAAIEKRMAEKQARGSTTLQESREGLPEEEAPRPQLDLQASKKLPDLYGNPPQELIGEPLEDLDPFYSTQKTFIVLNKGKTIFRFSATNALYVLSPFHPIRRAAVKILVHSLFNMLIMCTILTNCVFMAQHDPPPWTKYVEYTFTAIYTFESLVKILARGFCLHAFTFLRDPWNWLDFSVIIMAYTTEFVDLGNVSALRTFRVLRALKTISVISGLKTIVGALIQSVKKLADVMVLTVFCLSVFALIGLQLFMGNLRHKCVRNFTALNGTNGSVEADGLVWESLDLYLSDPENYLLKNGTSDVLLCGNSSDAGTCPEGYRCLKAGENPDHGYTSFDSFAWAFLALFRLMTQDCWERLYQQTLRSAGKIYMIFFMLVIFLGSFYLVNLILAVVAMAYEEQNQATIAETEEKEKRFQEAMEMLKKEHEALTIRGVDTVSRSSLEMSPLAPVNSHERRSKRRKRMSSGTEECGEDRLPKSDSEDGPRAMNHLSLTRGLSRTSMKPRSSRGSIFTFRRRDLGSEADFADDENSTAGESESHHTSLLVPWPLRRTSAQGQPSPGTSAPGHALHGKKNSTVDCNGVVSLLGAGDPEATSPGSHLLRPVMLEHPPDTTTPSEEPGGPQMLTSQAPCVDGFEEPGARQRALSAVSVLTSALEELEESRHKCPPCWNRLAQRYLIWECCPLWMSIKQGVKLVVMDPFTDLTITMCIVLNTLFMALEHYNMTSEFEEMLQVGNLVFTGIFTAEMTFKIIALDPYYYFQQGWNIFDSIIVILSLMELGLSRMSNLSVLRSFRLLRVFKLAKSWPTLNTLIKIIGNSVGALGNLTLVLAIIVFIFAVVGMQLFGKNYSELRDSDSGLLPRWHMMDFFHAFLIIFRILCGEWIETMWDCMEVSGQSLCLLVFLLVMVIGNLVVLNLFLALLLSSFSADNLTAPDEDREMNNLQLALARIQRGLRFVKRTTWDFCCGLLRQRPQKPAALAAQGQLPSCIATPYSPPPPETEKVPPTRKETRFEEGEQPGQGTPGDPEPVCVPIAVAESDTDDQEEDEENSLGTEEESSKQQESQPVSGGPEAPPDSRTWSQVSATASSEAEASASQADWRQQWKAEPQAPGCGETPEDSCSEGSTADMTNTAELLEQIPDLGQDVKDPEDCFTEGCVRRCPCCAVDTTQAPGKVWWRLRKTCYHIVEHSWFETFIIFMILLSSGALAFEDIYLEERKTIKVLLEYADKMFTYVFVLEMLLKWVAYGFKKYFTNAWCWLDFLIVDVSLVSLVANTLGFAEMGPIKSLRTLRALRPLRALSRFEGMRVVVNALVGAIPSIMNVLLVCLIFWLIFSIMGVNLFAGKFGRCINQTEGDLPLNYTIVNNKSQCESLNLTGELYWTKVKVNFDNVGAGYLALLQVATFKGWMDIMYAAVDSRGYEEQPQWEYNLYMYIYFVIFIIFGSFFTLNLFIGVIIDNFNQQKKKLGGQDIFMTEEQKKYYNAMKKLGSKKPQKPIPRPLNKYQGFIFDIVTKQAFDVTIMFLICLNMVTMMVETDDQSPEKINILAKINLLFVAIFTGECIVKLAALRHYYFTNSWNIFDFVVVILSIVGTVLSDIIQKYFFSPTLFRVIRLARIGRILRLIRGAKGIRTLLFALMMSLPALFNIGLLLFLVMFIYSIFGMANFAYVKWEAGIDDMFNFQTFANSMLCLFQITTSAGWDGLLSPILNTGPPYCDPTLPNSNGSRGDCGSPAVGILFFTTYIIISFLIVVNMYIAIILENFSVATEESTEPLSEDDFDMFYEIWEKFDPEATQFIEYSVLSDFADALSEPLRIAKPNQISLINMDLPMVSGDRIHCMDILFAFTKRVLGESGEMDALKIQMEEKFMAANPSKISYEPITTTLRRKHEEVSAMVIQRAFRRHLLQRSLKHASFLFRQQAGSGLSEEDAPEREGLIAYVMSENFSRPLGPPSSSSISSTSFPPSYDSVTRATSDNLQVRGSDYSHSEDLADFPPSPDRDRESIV

SMILES	IC50
CC[C@H](C)[C@@H]1NC(=O)[C@@H]2CSSC[C@@H]3NC(=O)[C@H](C(C)C)NC(=O)[C@H](CC(C)C)NC(=O)[C@H](CC(N)=O)NC(=O)[C@H](CCCNC(=N)N)NC(=O)[C@H](CCCNC(=N)N)NC(=O)[C@H](CSSC[C@H](NC(=O)[C@@H](N)CC(=O)O)C(=O)N[C@@H](CC(C)C)C(=O)NCC(=O)N[C@@H](Cc4ccccc4)C(=O)N[C@@H](CCSC)C(=O)N[C@@H](CCCNC(=N)N)C(=O)N[C@@H](CCCCN)C(=O)N2)NC(=O)[C@H](CSSC[C@@H](C(=O)N[C@@H](CCCCN)C(=O)N[C@@H](Cc2ccc(O)cc2)C(=O)N[C@H](C(=O)N[C@@H](Cc2ccccc2)C(N)=O)C(C)C)NC(=O)[C@H](Cc2c[nH]c4ccccc24)NC(=O)[C@H](CCCCN)NC(=O)[C@H](Cc2cnc[nH]2)NC(=O)[C@H]([C@@H](C)O)NC(=O)[C@H](CCCNC(=N)N)NC(=O)[C@H](CO)NC3=O)NC(=O)[C@H](CCCCN)NC(=O)[C@H](CC(=O)O)NC(=O)[C@H](CC(N)=O)NC(=O)[C@H](CC(=O)O)NC(=O)[C@@H]2CCCN2C1=O (H-DCLGFMRKCIPDNDKCCRRNLVCSRTHKWCKYVF-NH2; disulfide 2-17, 9-23, 16-30)	> 5 µM
CC[C@H](C)[C@@H]1NC(=O)[C@@H]2CSSC[C@@H]3NC(=O)[C@H](C(C)C)NC(=O)[C@H](CC(C)C)NC(=O)[C@H](CC(N)=O)NC(=O)[C@@H]4CCCN4C(=O)[C@H](CCCNC(=N)N)NC(=O)[C@H](CSSC[C@H](NC(=O)[C@@H](N)CC(=O)O)C(=O)N[C@@H](CC(C)C)C(=O)NCC(=O)N[C@@H](Cc4ccccc4)C(=O)N[C@@H](CCSC)C(=O)N[C@@H](CCCNC(=N)N)C(=O)N[C@@H](CCCCN)C(=O)N2)NC(=O)[C@H](CSSC[C@@H](C(=O)N[C@@H](CCCCN)C(=O)N[C@@H](Cc2ccc(O)cc2)C(=O)N[C@@H](CCCNC(=N)N)C(=O)N[C@@H](Cc2ccccc2)C(N)=O)NC(=O)[C@H](Cc2c[nH]c4ccccc24)NC(=O)[C@H](CCCCN)NC(=O)[C@H](Cc2cnc[nH]2)NC(=O)[C@H]([C@@H](C)O)NC(=O)[C@H](CCCNC(=N)N)NC(=O)[C@H](CO)NC3=O)NC(=O)[C@H](CCCCN)NC(=O)[C@H](CC(=O)O)NC(=O)[C@H](CC(N)=O)NC(=O)[C@H](CC(=O)O)NC(=O)[C@@H]2CCCN2C1=O (H-DCLGFMRKCIPDNDKCCRPNLVCSRTHKWCKYRF-NH2; disulfide 2-17, 9-23, 16-30)	> 5 µM
CC[C@H](C)[C@@H]1NC(=O)[C@@H]2CSSC[C@@H]3NC(=O)[C@H](C(C)C)NC(=O)[C@H](CC(C)C)NC(=O)[C@H](CC(N)=O)NC(=O)[C@@H]4CCCN4C(=O)[C@H](CCCNC(=N)N)NC(=O)[C@H](CSSC[C@H](NC(=O)[C@@H](N)CC(=O)O)C(=O)N[C@@H](CC(C)C)C(=O)NCC(=O)N[C@@H](Cc4ccccc4)C(=O)N[C@@H](CCSC)C(=O)N[C@@H](CCCNC(=N)N)C(=O)N[C@@H](CCCCN)C(=O)N2)NC(=O)[C@H](CSSC[C@@H](C(=O)N[C@@H](CCCCN)C(=O)N[C@@H](Cc2ccc(O)cc2)C(=O)N[C@H](C(=O)N[C@@H](Cc2ccccc2)C(N)=O)C(C)C)NC(=O)[C@H](Cc2c[nH]c4ccccc24)NC(=O)[C@H](CCCCN)NC(=O)[C@H](Cc2cnc[nH]2)NC(=O)[C@H]([C@@H](C)O)NC(=O)[C@H](CCCNC(=N)N)NC(=O)[C@H](CO)NC3=O)NC(=O)[C@H](CCCCN)NC(=O)[C@H](CC(=O)O)NC(=O)[C@H](CC(N)=O)NC(=O)[C@H](CCCNC(=N)N)NC(=O)[C@@H]2CCCN2C1=O (H-DCLGFMRKCIPRNDKCCRPNLVCSRTHKWCKYVF-NH2; disulfide 2-17, 9-23, 16-30)	> 4.8 µM
CC[C@H](C)[C@@H]1NC(=O)[C@@H]2CSSC[C@@H]3NC(=O)[C@H](CCC(=O)O)NC(=O)[C@H](CC(C)C)NC(=O)[C@H](CC(N)=O)NC(=O)[C@@H]4CCCN4C(=O)[C@H](CCCNC(=N)N)NC(=O)[C@H](CSSC[C@H](NC(=O)[C@@H](N)CC(=O)O)C(=O)N[C@@H](CC(C)C)C(=O)NCC(=O)N[C@@H](Cc4ccccc4)C(=O)N[C@@H](CCSC)C(=O)N[C@@H](CCCNC(=N)N)C(=O)N[C@@H](CCCCN)C(=O)N2)NC(=O)[C@H](CSSC[C@@H](C(=O)N[C@@H](CCCCN)C(=O)N[C@@H](Cc2ccc(O)cc2)C(=O)N[C@H](C(=O)N[C@@H](Cc2ccccc2)C(N)=O)C(C)C)NC(=O)[C@H](Cc2c[nH]c4ccccc24)NC(=O)[C@H](CCCCN)NC(=O)[C@H](Cc2cnc[nH]2)NC(=O)[C@H]([C@@H](C)O)NC(=O)[C@H](CCCNC(=N)N)NC(=O)[C@H](CO)NC3=O)NC(=O)[C@H](CCCCN)NC(=O)[C@H](CC(=O)O)NC(=O)[C@H](CC(N)=O)NC(=O)[C@H](CC(=O)O)NC(=O)[C@@H]2CCCN2C1=O (H-DCLGFMRKCIPDNDKCCRPNLECSRTHKWCKYVF-NH2; disulfide 2-17, 9-23, 16-30)	> 5 µM
CC[C@H](C)[C@@H]1NC(=O)[C@@H]2CSSC[C@@H]3NC(=O)[C@H](C(C)C)NC(=O)[C@H](CC(C)C)NC(=O)[C@H](CC(N)=O)NC(=O)[C@@H]4CCCN4C(=O)[C@H](CCCNC(=N)N)NC(=O)[C@H](CSSC[C@H](NC(=O)[C@@H](N)CC(=O)O)C(=O)N[C@@H](CC(C)C)C(=O)NCC(=O)N[C@@H](Cc4cccc5ccccc45)C(=O)N[C@@H](CCSC)C(=O)N[C@@H](CCCNC(=N)N)C(=O)N[C@@H](CCCCN)C(=O)N2)NC(=O)[C@H](CSSC[C@@H](C(=O)N[C@@H](CCCCN)C(=O)N[C@@H](Cc2ccc(O)cc2)C(=O)N[C@H](C(=O)N[C@@H](Cc2ccccc2)C(N)=O)C(C)C)NC(=O)[C@H](Cc2c[nH]c4ccccc24)NC(=O)[C@H](CCCCN)NC(=O)[C@H](Cc2c[nH]cn2)NC(=O)[C@H]([C@@H](C)O)NC(=O)[C@H](CCCNC(=N)N)NC(=O)[C@H](CO)NC3=O)NC(=O)[C@H](CCCCN)NC(=O)[C@H](CC(=O)O)NC(=O)[C@H](CC(N)=O)NC(=O)[C@H](CC(=O)O)NC(=O)[C@@H]2CCCN2C1=O	> 5 µM
CSCC[C@@H]1NC(=O)[C@H](Cc2ccccc2)NC(=O)CNC(=O)[C@H](CC(C)C)NC(=O)[C@@H](NC(=O)[C@@H](N)CC(=O)O)CSSC[C@@H]2NC(=O)[C@@H]3CSSC[C@@H](C(=O)N[C@@H](CCCCN)C(=O)N[C@@H](Cc4ccc(O)cc4)C(=O)N[C@H](C(=O)N[C@@H](Cc4ccccc4)C(N)=O)C(C)C)NC(=O)[C@H](Cc4c[nH]c5ccccc45)NC(=O)[C@H](CCCCN)NC(=O)[C@H](Cc4cnc[nH]4)NC(=O)[C@H]([C@@H](C)O)NC(=O)[C@H](CCCNC(=N)N)NC(=O)[C@H](CO)NC(=O)[C@H](CSSC[C@H](NC(=O)[C@H](CCCCN)NC(=O)[C@H](CCCNC(=N)N)NC1=O)C(=O)N[C@@H](Cc1ccccc1)C(=O)N1CCC[C@H]1C(=O)N[C@@H](CC(=O)O)C(=O)N[C@@H](CC(N)=O)C(=O)N[C@@H](CC(=O)O)C(=O)N[C@@H](CCCCN)C(=O)N3)NC(=O)[C@H](C(C)C)NC(=O)[C@H](CC(C)C)NC(=O)[C@H](CC(N)=O)NC(=O)[C@@H]1CCCN1C(=O)[C@H](CCCNC(=N)N)NC2=O (H-DCLGFMRKCFPDNDKCCRPNLVCSRTHKWCKYVF-NH2; disulfide 2-17, 9-23, 16-30)	> 5 µM
CC[C@H](C)[C@@H]1NC(=O)[C@@H]2CSSC[C@@H]3NC(=O)[C@H](C(C)C)NC(=O)[C@H](CC(C)C)NC(=O)[C@H](CCCNC(=N)N)NC(=O)[C@@H]4CCCN4C(=O)[C@H](CCCNC(=N)N)NC(=O)[C@H](CSSC[C@H](NC(=O)[C@@H](N)CC(=O)O)C(=O)N[C@@H](CC(C)C)C(=O)NCC(=O)N[C@@H](Cc4ccccc4)C(=O)N[C@@H](CCSC)C(=O)N[C@@H](CCCNC(=N)N)C(=O)N[C@@H](CCCCN)C(=O)N2)NC(=O)[C@H](CSSC[C@@H](C(=O)N[C@@H](CCCCN)C(=O)N[C@@H](Cc2ccc(O)cc2)C(=O)N[C@H](C(=O)N[C@@H](Cc2ccccc2)C(N)=O)C(C)C)NC(=O)[C@H](Cc2c[nH]c4ccccc24)NC(=O)[C@H](CCCCN)NC(=O)[C@H](Cc2cnc[nH]2)NC(=O)[C@H]([C@@H](C)O)NC(=O)[C@H](CCCNC(=N)N)NC(=O)[C@H](CO)NC3=O)NC(=O)[C@H](CCCCN)NC(=O)[C@H](CC(=O)O)NC(=O)[C@H](CC(N)=O)NC(=O)[C@H](CC(=O)O)NC(=O)[C@@H]2CCCN2C1=O (H-DCLGFMRKCIPDNDKCCRPRLVCSRTHKWCKYVF-NH2; disulfide 2-17, 9-23, 16-30)	> 5 µM
CC[C@H](C)[C@@H]1NC(=O)[C@@H]2CSSC[C@@H]3NC(=O)[C@H](C(C)C)NC(=O)[C@H](CC(C)C)NC(=O)[C@H](CC(N)=O)NC(=O)[C@@H]4CCCN4C(=O)[C@H](CCCNC(=N)N)NC(=O)[C@H](CSSC[C@H](NC(=O)[C@@H](N)CC(=O)O)C(=O)N[C@@H](CC(C)C)C(=O)NCC(=O)N[C@@H](Cc4ccccc4)C(=O)N[C@@H](CCSC)C(=O)N[C@@H](CCCNC(=N)N)C(=O)N[C@@H](CCCCN)C(=O)N2)NC(=O)[C@H](CSSC[C@@H](C(=O)N[C@@H](CCCCN)C(=O)N[C@@H](Cc2ccc(O)cc2)C(=O)N[C@@H](Cc2c[nH]c4ccccc24)C(=O)N[C@@H](Cc2ccccc2)C(N)=O)NC(=O)[C@H](Cc2c[nH]c4ccccc24)NC(=O)[C@H](CCCCN)NC(=O)[C@H](Cc2c[nH]cn2)NC(=O)[C@H]([C@@H](C)O)NC(=O)[C@H](CCCNC(=N)N)NC(=O)[C@H](CO)NC3=O)NC(=O)[C@H](CCCCN)NC(=O)[C@H](CC(=O)O)NC(=O)[C@H](CC(N)=O)NC(=O)[C@H](CC(=O)O)NC(=O)[C@@H]2CCCN2C1=O (H-DCLGFMRKCIPDNDKCCRPNLVCSRTHKWCKYWF-NH2; disulfide 2-17, 9-23, 16-30)	> 5 µM
CC[C@H](C)[C@@H]1NC(=O)[C@@H]2CSSC[C@@H]3NC(=O)[C@H](C(C)C)NC(=O)[C@H](CC(C)C)NC(=O)[C@H](CC(N)=O)NC(=O)[C@@H]4CCCN4C(=O)[C@H](CCCNC(=N)N)NC(=O)[C@H](CSSC[C@H](NC(=O)[C@@H](N)CC(=O)O)C(=O)N[C@@H](CC(C)C)C(=O)NCC(=O)N[C@@H](Cc4ccccc4)C(=O)N[C@@H](Cc4cccc5ccccc45)C(=O)N[C@@H](CCCNC(=N)N)C(=O)N[C@@H](CCCCN)C(=O)N2)NC(=O)[C@H](CSSC[C@@H](C(=O)N[C@@H](CCCCN)C(=O)N[C@@H](Cc2ccc(O)cc2)C(=O)N[C@H](C(=O)N[C@@H](Cc2ccccc2)C(N)=O)C(C)C)NC(=O)[C@H](Cc2c[nH]c4ccccc24)NC(=O)[C@H](CCCCN)NC(=O)[C@H](Cc2cnc[nH]2)NC(=O)[C@H]([C@@H](C)O)NC(=O)[C@H](CCCNC(=N)N)NC(=O)[C@H](CO)NC3=O)NC(=O)[C@H](CCCCN)NC(=O)[C@H](CC(=O)O)NC(=O)[C@H](CC(N)=O)NC(=O)[C@H](CC(=O)O)NC(=O)[C@@H]2CCCN2C1=O	2.3 µM
